These results are taken from ChEMBL document CHEMBL4118249, “Discovery and Identification of Small Molecules as Methuosis Inducers with in Vivo Antitumor Activities” (J Med Chem, 2018).

Molecules are shown by their SMILES. Bounds are passed on as bounds.

Data set [1] deals with Mus musculus. The data set is described as follows: Induction of vacuolization in ICR mouse at 20 mg/kg, iv administered once daily for 12 days measured post last dose by H and E staining based light microscopic method. The note with it: in vivo, 288 h. The data set is classed as organism-based. A digest of the protocol:
(§1)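 Healthy ICR mice dosed at 20 mg/kg for 12 days; normal tissues examined for vacuoles, body weight and blood chemistry assessed.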

Data set [2] relates to Mus musculus. Put plainly: Toxicity in ICR mouse assessed as effect on ALT level in serum at 20 mg/kg, iv administered once daily for 12 days. It counts as organism-based. The note with it: in vivo, 288 h. A digest of the protocol: as §1
The test system of data set [3] is Mus musculus. Put plainly: Toxicity in ICR mouse assessed as body weight loss at 20 mg/kg, iv administered once daily for 12 days. The note with it: in vivo, 288 h. It counts as organism-based. In outline:
as §1

Data set [4] has as its system Mus musculus. Put plainly: Toxicity in ICR mouse assessed as effect on AST level in serum at 20 mg/kg, iv administered once daily for 12 days. It counts as organism-based. The conditions noted are these: in vivo, 288 h. In outline:
as §1

Data set [5] relates to MDA-MB-231. The data set is described as follows: Induction of methuosis in human MDA-MB-231 cells assessed as increase in vacuole formation at 1 uM after 24 hrs by phase contrast microscopic analysis relative to control. It counts as functional.
Data set [6] concerns MDA-MB-231. Put plainly: Induction of methuosis in human MDA-MB-231 cells assessed as increase in vacuole formation at 10 uM after 24 hrs by phase contrast microscopic analysis relative to control. It counts as functional.
For another data set, the system named is A-375. The data set is described as follows: Antiproliferative activity against human A375 cells after 48 hrs by MTS assay. The data set is classed as functional, cell-based. The conditions noted are these: A-375, 48 h.
The next data set concerns SK-MEL-28. The data set is described as follows: Antiproliferative activity against human SK-MEL-28 cells after 48 hrs by MTS assay. It counts as functional, cell-based. The conditions noted are these: SK-MEL-28, 48 h.
The test system of another data set is SK-MEL-30. Put plainly: Antiproliferative activity against human SK-MEL-30 cells after 48 hrs by MTS assay. The data set is classed as functional, cell-based. The note with it: SK-MEL-30, 48 h.
In the next data set the test system is A549. Put plainly: Antiproliferative activity against human A549 cells after 48 hrs by MTS assay. The data set is classed as functional, cell-based. The note with it: A549, 48 h.
Data set [7] deals with MDA-MB-231. Put plainly: Antiproliferative activity against human MDA-MB-231 cells after 48 hrs by MTS assay. It counts as functional, cell-based. The note with it: MDA-MB-231, 48 h.
The test system of the next data set is MDA-MB-435S. Put plainly: Antiproliferative activity against human MDA-MB-435S cells after 48 hrs by MTS assay. It counts as functional, cell-based.
Another data set relates to MCF7. The data set is described as follows: Antiproliferative activity against human MCF7 cells after 48 hrs by MTS assay. It counts as functional, cell-based. The note with it: MCF7, 48 h.
The next data set has as its system HCT-116. The data set is described as follows: Antiproliferative activity against human HCT116 cells after 48 hrs by MTS assay. It counts as functional, cell-based. The note with it: HCT-116, 48 h.
The next data set deals with BGC-823. Put plainly: Antiproliferative activity against human BGC823 cells after 48 hrs by MTS assay. The data set is classed as functional, cell-based. The note with it: BGC-823, 48 h.
A further data set deals with HepG2. The data set is described as follows: Antiproliferative activity against human HepG2 cells after 48 hrs by MTS assay. The conditions noted are these: HepG2, 48 h. It counts as functional, cell-based.
In a further data set the test system is MCF-10A. The data set is described as follows: Cytotoxicity against human MCF10A cells assessed as reduction in cell viability after 48 hrs by MTS assay. The data set is classed as cell-based.
Data set [8] is described as follows: Half life in Balb/c nude mouse at 1 mg/kg, iv. The data set is classed as ADME, organism-based. The note with it: in vivo.
Data set [9] can be described thus: Clearance in Balb/c nude mouse at 1 mg/kg, iv. The note with it: in vivo. The data set is classed as ADME, organism-based.
A short description of data set [10]: Volume of distribution in Balb/c nude mouse at 1 mg/kg, iv. The conditions noted are these: in vivo. It counts as ADME, organism-based.
The test system of data set [11] is MDA-MB-231. The data set is described as follows: Antitumor activity against human MDA-MB-231 cells xenografted in Balb/c nude mouse assessed as tumor growth inhibition at 5 mg/kg, iv administered once daily for 13 days measured 6 hrs post last dose relative to control. The note with it: MDA-MB-231, iv, read-out: TGI. The data set is classed as functional. A digest of the protocol: (§2)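 Female BALB/c nude mice (4–6 weeks) injected subcutaneously with 5×10^6 MDA-MB-231 cells; at ~100 mm3 (length×width²×0.5) randomized (n = 6) and dosed iv by tail vein once daily at 5 or 20 mg/kg in 10% Kolliphor HS 15 in saline, or vehicle; tumor volume and weight measured daily; tumors excised 6 h after final dose, H&E stained.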

Data set [12] relates to MDA-MB-231. Put plainly: Antitumor activity against human MDA-MB-231 cells xenografted in Balb/c nude mouse assessed as tumor growth inhibition at 20 mg/kg, iv administered once daily for 13 days measured 6 hrs post last dose relative to control. It counts as functional. The note with it: MDA-MB-231, iv, read-out: TGI. A digest of the protocol:
as §2

The subject of data set [13] is Mus musculus. The data set is described as follows: Toxicity in Balb/c nude mouse xenografted with human MDA-MB-231 cells assessed as body weight loss at 5 to 20 mg/kg, iv administered once daily for 13 days measured daily during compound dosing. The note with it: in vivo, 312 h.

For `Cc1ccc(NC(=O)c2cccc(C(F)(F)F)c2)cc1Nc1cc(-c2cccnc2)nc2[nH]ccc12.Cl`, the Activity result in the data set with Mus musculus [1], in the data set on Mus musculus [2], with Mus musculus [3] and in the data set on Mus musculus [4] was “Non-Toxic” in each case.

For `Cc1ccc(NC(=O)c2cccc(C(F)(F)F)c2)cc1Nc1cc(-c2cccnc2)nc2[nH]ccc12`, the results for the Activity in the data set with MDA-MB-231 [5], in the data set on MDA-MB-231 [6] and in the data set with Mus musculus [13] were 99.75%, 100% and “Non-Toxic”, respectively. Besides, the IC50 stood at 326 nM in the data set on A-375; 1370 nM in the data set on SK-MEL-28; 1660 nM in the data set on SK-MEL-30; 1890 nM with A549; 1570 nM in the data set with MDA-MB-231 [7]; 2270 nM in the data set with MDA-MB-435S. In addition, the 50% inhibitory concentration (IC50) with MCF7 is 2610 nM; with HCT-116, 1010 nM; with BGC-823, 1570 nM; in the data set on HepG2 it was 1200 nM; with MCF-10A it was greater than 10000 nM. In [8], this compound showed a half-life of 8.74 h. Also, the clearance in [9] worked out at 36.5 mL/min/kg. In addition, in data set [10], the Vd was determined as 15.5 L/kg. Further, in the data set with MDA-MB-231 [11], the inhibition in vivo at 5 mg/kg came to 25.9%. For the same compound, the inhibition in vivo at 20 mg/kg in the data set on MDA-MB-231 [12] was 60.1%.
